Experimental data taken from ChEMBL document CHEMBL1152176, “Pyrazoline-based mycobactin analogues as MAO-inhibitors” (Bioorg Med Chem Lett, 2008).

Tests used:
[1] = biological target: T1, Amine oxidase [flavin-containing] A (Rattus norvegicus, UniProt P21396); assay: Inhibition of MAOA in rat liver homogenates preincubated for 60 mins; format: tissue-based
T1 sequence (P21396 whole entry): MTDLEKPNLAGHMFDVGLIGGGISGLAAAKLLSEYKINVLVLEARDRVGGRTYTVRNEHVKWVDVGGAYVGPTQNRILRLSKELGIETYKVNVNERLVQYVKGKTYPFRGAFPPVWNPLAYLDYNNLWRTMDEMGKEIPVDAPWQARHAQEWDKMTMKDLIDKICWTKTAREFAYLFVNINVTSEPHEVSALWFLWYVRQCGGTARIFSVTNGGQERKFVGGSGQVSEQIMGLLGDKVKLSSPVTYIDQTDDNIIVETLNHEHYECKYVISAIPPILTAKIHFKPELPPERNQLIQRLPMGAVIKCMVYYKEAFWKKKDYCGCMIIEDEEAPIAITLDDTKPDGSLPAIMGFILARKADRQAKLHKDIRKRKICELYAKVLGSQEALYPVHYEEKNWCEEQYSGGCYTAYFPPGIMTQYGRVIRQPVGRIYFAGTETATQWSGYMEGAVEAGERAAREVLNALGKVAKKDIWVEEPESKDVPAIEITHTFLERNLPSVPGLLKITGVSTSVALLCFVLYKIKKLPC
Procedure, shortened: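 Rat liver MAO assayed by Holt's spectrophotometric method. The chromogenic mix was vanillinic acid, 4-aminoantipyrine and peroxidase type II in potassium phosphate pH 7.6, preincubated with p-tyramine. Inhibitors were preincubated with enzyme at 37 °C for 60 min. A498 was read at 37 °C for 60 min. IC50 came from residual activity versus [I]; mean of three independent experiments.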

[2] = biological target: T2, Amine oxidase [flavin-containing] B (Rattus norvegicus, UniProt P19643); assay: Inhibition of MAOB in rat liver homogenates preincubated for 60 mins; format: tissue-based
T2 sequence (P19643 whole entry): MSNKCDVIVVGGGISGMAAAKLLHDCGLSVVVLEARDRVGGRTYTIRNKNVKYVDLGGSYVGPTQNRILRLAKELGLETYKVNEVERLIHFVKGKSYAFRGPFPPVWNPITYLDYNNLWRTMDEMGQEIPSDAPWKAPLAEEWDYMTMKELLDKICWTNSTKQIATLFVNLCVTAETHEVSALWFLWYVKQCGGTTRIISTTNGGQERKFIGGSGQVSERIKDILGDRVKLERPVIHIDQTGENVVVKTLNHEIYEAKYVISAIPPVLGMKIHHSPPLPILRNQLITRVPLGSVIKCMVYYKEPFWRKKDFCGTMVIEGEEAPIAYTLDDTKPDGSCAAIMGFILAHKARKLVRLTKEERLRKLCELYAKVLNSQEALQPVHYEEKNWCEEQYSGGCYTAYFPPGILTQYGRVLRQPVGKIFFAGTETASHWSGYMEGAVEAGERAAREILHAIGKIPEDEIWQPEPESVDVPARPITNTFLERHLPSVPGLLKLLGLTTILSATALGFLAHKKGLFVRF

[3] = Inhibition of rat liver monoamine oxidase by Lineweaver-Burke plot

SMILES	IC50 [1] [µM]	IC50 [2] [µM]	Ki [3] [µM]
COc1cc(C2CC(c3ccccc3O)=NN2C(=S)Nc2ccccc2C)ccc1O (configuration not stated)	201	198	
COc1ccccc1NC(=S)N1N=C(c2ccc(O)cc2O)CC1c1ccc(O)cc1 (configuration not stated)	148	171	
Oc1ccccc1C1=NN(C(=S)Nc2ccccc2)C(c2ccccc2)C1 (configuration not stated)	49.2	439	40.2
COc1cc(C2CC(c3ccccc3O)=NN2C(=S)Nc2ccccc2)ccc1O (configuration not stated)	40.1	451	62.7
Cc1ccc(NC(=S)N2N=C(c3ccccc3O)CC2c2ccc(O)cc2)cc1 (configuration not stated)	475	46.1	42.9
COc1ccc(NC(=S)N2N=C(c3ccccc3O)CC2c2ccc(O)cc2)cc1 (configuration not stated)	401	41.1	39.2
COc1ccc(NC(=S)N2N=C(c3ccc(O)cc3O)CC2c2ccc(O)c(OC)c2)cc1 (configuration not stated)	53.4	475	71.1
COc1ccccc1C1CC(c2ccccc2O)=NN1C(=S)Nc1ccccc1 (configuration not stated)	74.2	419	63.6
Cc1ccccc1NC(=S)N1N=C(c2ccccc2O)CC1c1ccc(O)cc1 (configuration not stated)	189	180	
COc1ccccc1NC(=S)N1N=C(c2ccccc2O)CC1c1ccccc1O (configuration not stated)	144	171	
COc1cc(C2CC(c3ccccc3O)=NN2C(=S)Nc2ccc(C)cc2)ccc1O (configuration not stated)	50.6	481	75.1
C#CCN(C)[C@H](C)Cc1ccccc1 [SELEGILINE]			1.9
C#CCN(C)CCCOc1ccc(Cl)cc1Cl [CLORGILINE]			1.99
Oc1ccccc1C1=NN(C(=S)Nc2ccccc2)C(c2ccccc2Cl)C1 (configuration not stated)	20	455	18.6
Oc1ccc(C2CC(c3ccccc3)=NN2C(=S)Nc2ccccc2)cc1 (configuration not stated)	476	48.6	40.6
Oc1ccccc1C1=NN(C(=S)Nc2ccccc2)C(c2cccs2)C1 (configuration not stated)	5.56		
Oc1ccccc1C1=NN(C(=S)Nc2ccccc2)C(c2ccco2)C1 (configuration not stated)	33.4	440	27.5
Cc1ccccc1NC(=S)N1N=C(c2ccccc2O)CC1c1ccccc1O (configuration not stated)	170	180	

SMILES	IC50 [1] [µM]	IC50 [2] [µM]	Ki [3] [µM]
COc1ccc(C2CC(c3ccccc3O)=NN2C(=S)Nc2ccccc2)cc1 (configuration not stated)	2.84	415	2.5
COc1cc(C2CC(c3ccccc3O)=NN2C(=S)Nc2ccccc2OC)ccc1O (configuration not stated)	170	201	
COc1ccccc1NC(=S)N1N=C(c2ccccc2O)CC1c1ccc(O)cc1 (configuration not stated)	151	144	
C#CCN(C)Cc1ccccc1 [PARGYLINE]		3.85	3.25
Oc1ccc(C2=NN(C(=S)Nc3ccccc3)C(c3ccc(O)cc3)C2)cc1 (configuration not stated)	32.1	486	30.6
Oc1ccc(C2CC(c3ccccc3O)=NN2C(=S)Nc2ccccc2)cc1 (configuration not stated)	67.2	400	50.5
NC(=S)N1N=C(c2ccccc2O)CC1c1ccc(O)cc1 (configuration not stated)	466	19.5	15.2
COc1ccc(NC(=S)N2N=C(c3ccccc3O)CC2c2ccc(O)c(OC)c2)cc1 (configuration not stated)	48.9	477	60.5
Oc1ccccc1C1=NN(C(=S)Nc2ccccc2)C(c2ccc(Cl)cc2)C1 (configuration not stated)	23.2	400	20.1
COc1cc(C2CC(c3ccc(O)cc3O)=NN2C(=S)Nc2ccccc2OC)ccc1O (configuration not stated)	180	170	
Oc1ccc(C2CC(c3ccc(O)cc3O)=NN2C(=S)Nc2ccccc2)cc1 (configuration not stated)	58.6	470	80
Cc1ccc(NC(=S)N2N=C(c3ccccc3O)CC2c2ccccc2O)cc1 (configuration not stated)	400	37.7	35
COc1cc(C2CC(c3ccc(O)cc3O)=NN2C(=S)Nc2ccccc2)ccc1O (configuration not stated)	65.6	490	79.2
COc1ccc(NC(=S)N2N=C(c3ccccc3O)CC2c2ccccc2O)cc1 (configuration not stated)	470	40.8	36.2
Oc1ccccc1C1=NN(C(=S)Nc2ccccc2)C(c2ccccc2O)C1 (configuration not stated)	58.1	420	48.5
O=C(NCCN1CCOCC1)c1ccc(Cl)cc1 [MOCLOBEMIDE]		480	2.25
COc1ccc(NC(=S)N2N=C(c3ccc(O)cc3O)CC2c2ccc(O)cc2)cc1 (configuration not stated)	69.6	456	85.5
Oc1ccccc1C1CC(c2ccccc2)=NN1C(=S)Nc1ccccc1 (configuration not stated)	451	35.5	34.7
